# Compound activity from PubChem BioAssay.
# Wnt act: Wnt/beta-catenin pathway activation; activation, % at 9.35 µM; 1.2% of 300,000 active; Wnt/beta-catenin reporter cell assay, activator, plate reader; AID 743398; in the data active = activation above about 30%, passing the limit was not always enough; inconclusive = no clear call, values can overlap the other calls;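 note: 0% = neutral control wells and 100% = positive control wells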
# Env fusion inh: HIV envelope-mediated fusion inhibition | HeLa-JRFL Env/CEM21 cell fusion, luciferase | inhibition, % at 12.3 µM | 1.1% of 360,000 active | AID 651610;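 active = mean replicate inhibition score of at least 50 and every replicate individually at or above 50; inconclusive = only one of the two criteria met; inactive = mean below 50 and not all replicates reaching 50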;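 note: 0% = plate neutral controls and 100% = maraviroc near 300 nM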
# Cneo AK release: causes C. neoformans cell lysis | lysis activity, % at 15 µM | AID 651654 | adenylate kinase release luminescence, 4 h; normalised: neutral wells 0, clomiphene wells 100 | 0.2% of 360,000 active;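 active = mean lysis activity across replicates of at least 80%, whatever share of replicates individually reach that level; inactive = mean lysis activity below 80%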
#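 Schedule: static 4 h at 37 °C with compound, 1 h detection; system: C. neoformans cells; benchmarks: Clomiphene as positive control; buffer or medium: fresh YPD medium; measure: luminescence rise reflecting yeast cell lysis; measured by: luminescent adenylate kinase detection reagent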
# ERAP1 inh: inhibitors of human ERAP1 aminopeptidase. recombinant ERAP1, Leu-AMC fluorescence, 60 min. inhibition, % at 10.7 µM. 0.15% of 340,000 active;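 active = mean replicate inhibition of at least 30%, or all replicates individually reaching that 30% level; inactive = mean below 30% and not every replicate reaching it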;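 note: 0% = neutral control wells and 100% = L-leucinethiol positive control wells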
# Target sequence (Q9NZ08 whole entry, looked up): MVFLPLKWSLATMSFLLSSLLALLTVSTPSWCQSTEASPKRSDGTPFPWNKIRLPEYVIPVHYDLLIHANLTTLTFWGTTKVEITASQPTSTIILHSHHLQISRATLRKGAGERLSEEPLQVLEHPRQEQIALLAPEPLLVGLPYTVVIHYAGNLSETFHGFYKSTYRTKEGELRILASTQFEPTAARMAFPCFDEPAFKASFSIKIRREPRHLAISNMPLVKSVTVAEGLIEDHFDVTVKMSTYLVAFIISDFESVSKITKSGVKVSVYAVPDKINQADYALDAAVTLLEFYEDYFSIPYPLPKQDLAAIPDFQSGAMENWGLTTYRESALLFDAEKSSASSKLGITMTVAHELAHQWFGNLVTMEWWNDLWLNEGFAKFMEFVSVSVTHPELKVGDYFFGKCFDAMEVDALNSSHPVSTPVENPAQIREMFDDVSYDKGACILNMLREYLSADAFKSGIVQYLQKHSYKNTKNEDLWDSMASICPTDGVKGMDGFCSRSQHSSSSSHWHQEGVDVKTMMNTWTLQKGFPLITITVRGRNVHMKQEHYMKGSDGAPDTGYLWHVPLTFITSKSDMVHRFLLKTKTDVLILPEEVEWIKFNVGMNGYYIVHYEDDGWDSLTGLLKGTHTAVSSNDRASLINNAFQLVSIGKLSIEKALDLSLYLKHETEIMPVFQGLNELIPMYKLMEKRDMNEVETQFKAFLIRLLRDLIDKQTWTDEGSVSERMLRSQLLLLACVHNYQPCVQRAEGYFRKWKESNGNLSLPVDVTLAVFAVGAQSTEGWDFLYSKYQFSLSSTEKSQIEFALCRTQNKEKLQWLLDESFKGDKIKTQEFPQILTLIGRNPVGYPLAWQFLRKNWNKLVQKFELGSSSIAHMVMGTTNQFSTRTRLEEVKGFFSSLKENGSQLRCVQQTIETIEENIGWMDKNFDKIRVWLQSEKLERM
# MITF act: activators of MITF-driven TRPM1 promoter activity in SK-MEL-5 cells. SK-MEL-5 TRPM1-promoter luciferase, 24 h; % of positive control, neutral wells = 0. activation, % at 12.5 µM. 0.75% of 300,000 active. AID 588334;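 active = mean activation of at least 80% with every replicate also reaching 80%; inconclusive = mean reaches 80% but some replicate falls short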;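 note: 0% = neutral control wells and 100% = parthenolide positive control wells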
# esBAF inh: blocks esBAF chromatin remodeling in mouse ES cells; Bmi1-luciferase knock-in reporter, 24 h; 100% = twice the neutral-well signal; reporter increase, % at 12.5 µM; 2% of 350,000 active; in the data active = activation above about 40%; inconclusive = no clear call, values can overlap the other calls;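 note: 0% = median of the plate's neutral control wells and 100% = double that signal; a rise in the Bmi1 reporter signal indicates esBAF inhibition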
# * = called active by the depositor; u = inconclusive; x = no result given; [ ] = remark or other dose. Rows were chosen to be rich in hits. Some 3.5% of all compounds tested hit in one or more screens of this group.
SMILES,Wnt act,Env fusion inh,Cneo AK release,ERAP1 inh,MITF act,esBAF inh
C[C@@H]1CN([C@@H](C)CO)C(=O)Cc2cc(NS(=O)(=O)c3ccc(Cl)cc3)ccc2O[C@@H]1CN(C)S(=O)(=O)c1ccccc1,x,7[16.7 µM],0,3,x,6
C[C@@H]1CN([C@H](C)CO)C(=O)c2cccc(NC(=O)Nc3ccc(C(F)(F)F)cc3)c2O[C@H]1CN(C)Cc1ccc(C(F)(F)F)cc1,x,59*[16.7 µM],-1,-3,x,-4
CC(C)NC(=O)N(C)C[C@@H]1Oc2cc(-c3ccncc3)ccc2S(=O)(=O)N([C@H](C)CO)C[C@@H]1C,x,-13[16.7 µM],-1,-2,x,3
Cc1cccc2c3c([nH]c12)[C@H]1CCC(=O)N1CC3,x,-65[16.7 µM],-3,1,x,x
Cc1ccc(-c2nc3ccccc3[nH]2)s1,x,x,-7,x,61,x
O=[N+]([O-])c1ccc(N/N=C\c2cccn2-c2ccccc2)nc1,x,x,0,x,16,-11
C=CCSc1nc(N)c2c(C)c(C)sc2n1,12,-101,1,x,x,46*
COc1ccccc1S(=O)(=O)N[C@H]1C=C[C@H](CC(=O)N2CCCCC2)O[C@H]1CO,x,5[16.7 µM],-6,3,x,-6
C[C@H](CO)N1C[C@H](C)[C@@H](CN(C)S(=O)(=O)c2ccc(Cl)cc2)Oc2ccc(NC(=O)Cn3cnnn3)cc2CC1=O,x,10[16.7 µM],1,2,x,-12
Cc1cc(C)n(C(N)=NC(=O)c2ccccc2)n1,43*,-2,2,-4,x,x
COc1ccc(N=Nc2ccc(N)nc2N)cc1,41*,-147,-5,10,67,17
COc1ccc(C(=O)O)c(OC)n1,-2,19,3,-1,-4,-5
CNC(=O)C[C@H]1CC[C@@H]2[C@H](COc3ccc(NC(=O)Nc4ccc(C)cc4)cc3C(=O)N2C)O1,x,5[16.7 µM],4,-3,x,7
CCc1ccc(NC(=O)c2cc(C(C)C)on2)cc1,x,-228,-1,x,78,-16
O=C(CSc1nc(-c2ccc(F)cc2)cs1)N1CCOCC1,x,x,1,0,69,66*
CN1C2=NCCN2C(=O)c2cc(Cl)ccc21,3,-13,x,111*,-6,x
C[C@@H]1CN([C@H](C)CO)C(=O)c2cc(NC(=O)Nc3ccc(C(F)(F)F)cc3)ccc2O[C@@H](C)CCCCO[C@H]1CN(C)Cc1ccc(C(F)(F)F)cc1,x,64*[16.7 µM],5,x,x,-26
O=Cc1ccccc1OCCCOc1cccc2cccnc12,-3,-29,-1,7,28,25
CC1(C)Cc2c(c(N3CCOCC3)nc3sc(C(=O)Nc4ccccc4)c(N)c23)CO1,34*,-55,-7,-9,11,38
COc1ccc(N/C=C/C(=O)c2ccc(Cl)cc2)cc1,x,-131,x,x,106*,x
Cc1ccc(-c2cc(=O)c3ccccc3[nH]2)cc1,12,-209,2,-1,-2,3
Cc1ccc(S(=O)(=O)N(C)C[C@@H]2Oc3ncc(Br)cc3C(=O)N([C@@H](C)CO)C[C@H]2C)cc1,x,12[16.7 µM],91*,-5,x,-20
Cc1ccccc1NC(=O)c1nnn(-c2ccc3c(c2)OCCO3)c1N,36*,-92,-2,-2,86*,x
COc1ccc(C#Cc2ccc([C@@H]3[C@@H](CO)N4C(=O)CN(C(=O)NC(C)C)C[C@@H]34)cc2)cc1,x,x,x,1,x,x
COc1ccc(-c2nc3ccccc3n2Cc2ccccc2)cc1,1,x,5,x,11,6
SMILES,Wnt act,Env fusion inh,Cneo AK release,ERAP1 inh,MITF act,esBAF inh
N/C(=N\OC(=O)c1cccc2ccccc12)c1cccnc1,45*,-59,x,13,35,44*
CCCNC(=O)N1CC2(C1)CN(Cc1ccccn1)[C@H](CO)c1c2c2ccc(OC)cc2n1C,x,x,x,6,x,x
Cc1cc(Sc2nnc(/N=C/N(C)C)s2)c2ccccc2n1,1,56*,-4,4,x,x
Cc1oc(C(C)(C)C)cc1C(=O)Nc1ccc(C(=O)O)cc1,x,x,-3,x,68,76*
Cc1ccc(SCc2cn3c(C)csc3n2)cc1,1,x,-5,1,84*,7
Cc1cc(NC(=O)Cc2ccccc2)no1,x,-75,x,x,-3,x
CC[C@@H]1CC=C[C@H]2[C@H]1C(=O)N(Cc1ccccc1)[C@H]2c1ccc(C(F)(F)F)cc1,-17,57*,-1,-2,17,-10
C=CCn1cccc(C(=O)Nc2ccc(OC)cc2)c1=O,-1,-7,x,-3,1,x
CS(=O)(=O)c1ccc(N)c(SSc2cc(S(C)(=O)=O)ccc2N)c1,3,-1,-1,39*,-2,2
Cc1cccc(-c2cc3nc4c(c(N5CCC6(CC5)OCCO6)n3n2)CCCC4)c1,9,x,-1,3,91*,78*
C[C@H]1CN([C@@H](C)CO)C(=O)Cc2cc(NC(=O)C3CC3)ccc2O[C@H]1CN(C)Cc1ccncc1,x,-34[16.7 µM],x,x,x,-1
CN(C)S(=O)(=O)c1cccc(-c2nnc(-c3ccccc3)o2)c1,0,x,x,4,86*,x
O=C1/C(=C/c2cccc([N+](=O)[O-])c2)CCc2ccccc21,x,-15,2,x,6,-12
O=C(c1ccc2c(c1)OCO2)N(Cc1ccco1)C1(C(=O)NC2CCCCC2)CCCCC1,-5,88*,-5,x,x,-10
O=C1c2ccccc2C(=O)C1c1ccc(Br)cc1,5,-1,4,1,48,-1
COc1cc(N2C(=O)C=CC2=O)c(OC)cc1Cl,-11,-2,-6,35*,x,x
COCCN1CCN(C(=O)c2ccc3nc(Cc4ccc(OC)c(OC)c4)oc3c2)CC1,-3,-7,1,-4,0,x
COCc1cn(CC[C@@H]2CC[C@@H](NC(=O)c3ccccc3)[C@H](CO)O2)nn1,x,3[16.7 µM],2,1,x,2
C[C@@H]1CN([C@@H](C)CO)C(=O)CCCn2cc(nn2)CO[C@@H]1CN(C)Cc1ccc2cccnc2c1,x,x,x,x,x,-4
Cc1cccc(-c2ccc([C@@H]3[C@@H](CO)N4C(=O)CN(C(=O)c5cccnc5)C[C@H]34)cc2)c1,x,x,x,0,x,x
COc1ccc(NC(=O)Nc2nnc(-c3cccs3)s2)cc1,41*,-51,x,x,98*,x
COc1ccc(/C=C/C(=O)Oc2ccc(/C=N/NC(=O)c3ccccc3)cc2)cc1OC,x,x,8,x,1,47*
COc1cccc(C(=O)Nc2cccc(OC(C)=O)c2)c1,20,x,1,-4,50,23
CCCCCCN1C=CC(=C2C(=O)c3ccccc3C2=O)C=C1,-4,44,-10,0,-79,-79
Cc1cccc(C(=O)Nc2sc3c(c2C#N)CCCCC3)c1,x,x,x,x,89*,-1
